Laboratory results reported in ChEMBL document CHEMBL4834402, “Discovery of TAK-981, a First-in-Class Inhibitor of SUMO-Activating Enzyme for the Treatment of Cancer” (J Med Chem, 2021).
In brackets after ≈: the same amount, converted by molar mass. Activity calls are given as the source filed them. The calls are words filed in the database; no cut-off is given here.

What was measured:
[1] = molecular target: T1, SUMO-activating enzyme (Homo sapiens, UniProt Q9UBT2); assay: Inhibition of recombinant SAE (unknown origin) assessed as reduction in transfer of SUMO1 to UBC9 using SUMO1 as a substrate in presence of ATP at Km concentration by HTRF assay; format: protein-complex assay
T1 sequence (Q9UBE0 whole entry): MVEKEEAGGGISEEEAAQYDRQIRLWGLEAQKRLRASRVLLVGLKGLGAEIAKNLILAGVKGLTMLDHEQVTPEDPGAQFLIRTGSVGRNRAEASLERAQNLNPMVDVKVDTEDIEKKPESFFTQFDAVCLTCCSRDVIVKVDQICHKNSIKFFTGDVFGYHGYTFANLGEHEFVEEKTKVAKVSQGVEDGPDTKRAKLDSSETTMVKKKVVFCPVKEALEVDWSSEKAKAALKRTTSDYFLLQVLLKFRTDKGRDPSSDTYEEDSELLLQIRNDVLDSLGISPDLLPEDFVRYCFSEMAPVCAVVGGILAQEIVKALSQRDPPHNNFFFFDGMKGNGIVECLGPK
T1 sequence (Q9UBT2 whole entry): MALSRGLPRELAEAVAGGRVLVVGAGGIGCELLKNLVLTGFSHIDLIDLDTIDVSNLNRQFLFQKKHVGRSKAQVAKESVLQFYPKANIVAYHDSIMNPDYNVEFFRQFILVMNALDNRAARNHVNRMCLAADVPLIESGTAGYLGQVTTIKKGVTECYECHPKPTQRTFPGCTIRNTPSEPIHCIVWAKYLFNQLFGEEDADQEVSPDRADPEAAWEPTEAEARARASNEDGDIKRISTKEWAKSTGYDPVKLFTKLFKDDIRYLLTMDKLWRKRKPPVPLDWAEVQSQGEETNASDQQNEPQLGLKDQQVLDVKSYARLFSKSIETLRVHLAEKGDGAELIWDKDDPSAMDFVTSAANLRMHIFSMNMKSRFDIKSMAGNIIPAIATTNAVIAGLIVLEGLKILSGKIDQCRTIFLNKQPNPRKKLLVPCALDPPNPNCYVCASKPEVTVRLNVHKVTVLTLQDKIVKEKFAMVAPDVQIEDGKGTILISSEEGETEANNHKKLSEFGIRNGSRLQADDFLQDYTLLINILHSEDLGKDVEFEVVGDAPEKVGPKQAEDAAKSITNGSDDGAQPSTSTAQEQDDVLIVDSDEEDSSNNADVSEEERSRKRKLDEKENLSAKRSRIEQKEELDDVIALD
Summary of the method: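 HTRF transthiolation assay measuring transfer of SUMO1 to UBC9, the E2 for SAE.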

[2] = Inhibition of recombinant UAE (unknown origin) in presence of ATP at Km concentration by HTRF assay; set-up: species or system Homo sapiens
[3] = molecular target: T2, NEDD8 activating enzyme (Homo sapiens, UniProt Q8TBC4); assay: Inhibition of recombinant NAE (unknown origin) in presence of ATP at Km concentration by HTRF assay; format: protein-complex assay
T2 sequence (Q8TBC4 whole entry): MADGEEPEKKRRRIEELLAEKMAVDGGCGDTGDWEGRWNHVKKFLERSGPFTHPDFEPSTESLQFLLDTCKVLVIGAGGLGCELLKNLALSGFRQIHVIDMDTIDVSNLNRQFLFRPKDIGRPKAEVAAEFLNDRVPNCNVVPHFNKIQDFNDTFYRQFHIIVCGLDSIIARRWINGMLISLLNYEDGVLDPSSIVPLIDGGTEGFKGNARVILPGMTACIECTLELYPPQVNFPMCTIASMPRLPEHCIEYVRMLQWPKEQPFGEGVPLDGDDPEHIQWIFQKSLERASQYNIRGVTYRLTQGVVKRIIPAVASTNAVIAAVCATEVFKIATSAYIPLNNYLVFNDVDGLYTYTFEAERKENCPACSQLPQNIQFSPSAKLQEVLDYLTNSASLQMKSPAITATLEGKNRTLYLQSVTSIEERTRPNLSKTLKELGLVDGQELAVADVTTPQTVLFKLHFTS
T2 sequence (Q13564 whole entry): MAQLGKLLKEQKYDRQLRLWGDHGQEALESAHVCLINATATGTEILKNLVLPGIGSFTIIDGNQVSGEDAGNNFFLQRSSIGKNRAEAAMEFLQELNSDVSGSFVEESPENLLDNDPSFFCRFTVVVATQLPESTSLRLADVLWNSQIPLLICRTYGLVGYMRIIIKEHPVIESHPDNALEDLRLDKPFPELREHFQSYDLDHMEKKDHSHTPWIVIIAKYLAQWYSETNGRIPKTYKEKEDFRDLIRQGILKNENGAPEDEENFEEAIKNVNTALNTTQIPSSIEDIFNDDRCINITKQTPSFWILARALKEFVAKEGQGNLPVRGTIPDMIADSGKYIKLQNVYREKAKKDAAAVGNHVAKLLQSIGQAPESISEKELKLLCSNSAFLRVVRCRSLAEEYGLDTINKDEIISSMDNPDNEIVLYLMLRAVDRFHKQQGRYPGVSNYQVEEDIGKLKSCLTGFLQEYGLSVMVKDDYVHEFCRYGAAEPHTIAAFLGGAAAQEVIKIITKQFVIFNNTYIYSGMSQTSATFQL

[4] = molecular target: T1, SUMO-activating enzyme; assay: Inhibition of SAE in human HCT116 cells assessed as reduction in redistribution of SUMO2/3 proteins from nucleus to cytosol incubated for 4 hrs by immunofluorescence assay; format: cell-based, HCT-116
Summary of the method: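 HCT-116 cells exposed to compound across a concentration range for 4 h, then stained with anti-SUMO2/3 monoclonal antibody. Automated imaging scored the nuclear (inner) to cytoplasmic (outer) SUMO2/3 ratio. IC50 taken from the dose response.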

[5] = system: HCT-116; assay: Cytotoxicity against human HCT116 cells assessed as reduction in cell viability after 72 hrs by CellTiter-Glo luminescent assay; format: functional, cell-based; settings: HCT-116, 72 h
[6] = system: OCI-Ly10; assay: Cytotoxicity against human OCI-LY10 cells assessed as reduction in cell viability after 72 hrs by CellTiter-Glo luminescent assay; format: functional, cell-based; settings: OCI-Ly10, 72 h
[7] = Lipophilicity, logD of compound at pH 7.4; format: physicochemical; settings: buffer
[8] = Dissociation constant , pKa of the compound; format: physicochemical
[9] = Apparent permeability across apical to basolateral side in human Caco2 cells; format: ADME, cell-based; settings: Caco-2
[10] = Apparent permeability across basolateral to apical side in human Caco2 cells; format: ADME, cell-based; settings: Caco-2
[11] = Efflux ratio of apparent permeability across basolateral to apical side over apical to basolateral side in human Caco-2 cells; format: ADME, cell-based
[12] = Solubility of compound in 10% hydroxypropyl-beta-cyclodextrin after 24 hrs; format: physicochemical
[13] = molecular target: Carbonic anhydrase 1 (Homo sapiens, UniProt P00915); assay: Inhibition of human erythrocyte CA1 using fluorescein diacetate as substrate at […] by fluorometric esterase assay
Sequence of Carbonic anhydrase 1 (P00915 whole entry): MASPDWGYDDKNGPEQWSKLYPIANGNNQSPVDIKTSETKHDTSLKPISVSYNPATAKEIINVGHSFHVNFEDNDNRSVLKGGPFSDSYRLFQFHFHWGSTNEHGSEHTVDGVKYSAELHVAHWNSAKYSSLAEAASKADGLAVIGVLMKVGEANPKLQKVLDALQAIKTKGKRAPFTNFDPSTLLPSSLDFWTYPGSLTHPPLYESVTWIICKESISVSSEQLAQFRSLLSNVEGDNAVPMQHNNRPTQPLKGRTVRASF

[14] = molecular target: Carbonic anhydrase 2 (Homo sapiens, UniProt P00918); assay: Inhibition of recombinant human CA2 expressed in Escherichia coli using fluorescein diacetate as substrate at […] by fluorometric esterase assay
[15] = AUC in rat blood at 1 mg/kg, iv; format: ADME, organism-based; set-up: dose 1 mg/kg
[16] = AUC in rat plasma at 1 mg/kg, iv; format: ADME, organism-based; set-up: dose 1 mg/kg
[17] = Clearance in rat blood at 1 mg/kg, iv; format: ADME, organism-based; settings: in vivo
[18] = Clearance in rat plasma at 1 mg/kg, iv; format: ADME, organism-based; settings: in vivo
[19] = Volume of distribution at steady state in rat blood at 1 mg/kg, iv; format: ADME, organism-based; settings: read-out: Vdss
[20] = Volume of distribution at steady state in rat plasma at 1 mg/kg, iv; format: ADME, organism-based; settings: read-out: Vdss
[21] = Half life in rat blood at 1 mg/kg, iv; format: ADME, organism-based
[22] = Half life in rat plasma at 1 mg/kg, iv; format: ADME, organism-based
[23] = AUC in rat blood at 10 mg/kg, po; format: ADME, organism-based; set-up: dose 10 mg/kg
[24] = AUC in rat plasma at 10 mg/kg, po; format: ADME, organism-based; set-up: dose 10 mg/kg
[25] = Oral bioavailability in rat blood at 10 mg/kg; format: ADME, organism-based
[26] = Oral bioavailability in rat plasma at 10 mg/kg; format: ADME, organism-based
[27] = molecular target: T3, SUMO-activating enzyme (Homo sapiens) (UniProt Q9UBE0+Q9UBT2); assay: Inhibition of SAE in human HCT116 cells xenografted in NCr nude mouse assessed as reduction in SUMO2/3 protein conjugates at 50 mg/kg, iv and measured up to 16 hrs by immunohistochemistry analysis; format: organism-based; settings: HCT-116
Summary of the method: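 HCT-116 tumors in female Ncr nude mice, n = 3 per time point, after a single IV dose at t = 0. SUMO2/3 conjugation in tumors measured by IHC at 2, 4, 8 and 16 h. Read-out is nuclei staining positive for SUMO2/3 conjugates over total nuclei, normalized to vehicle-treated animals (time = 0 h), expressed as percent inhibition.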

[28] = molecular target: T3, SUMO-activating enzyme (Homo sapiens); assay: Inhibition of SAE in human HCT116 cells xenografted in NCr nude mouse assessed as improvement in SUMO-inhibitor adduct durability at 50 mg/kg, iv and measured up to 16 hrs by mass spectrometry; format: organism-based; settings: HCT-116
Summary of the method: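 Single IV dose at t = 0 to female Ncr nude mice bearing HCT-116 tumors, n = 3 per time point. Tumors harvested 2, 4, 8 and 16 h post-injection. Read-out is the adduct/SAE ratio: quantity of SUMO-compound adduct over quantity of total SAE enzyme, both measured by mass spectrometry. Values are averaged per time point.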

[29] = system: HCT-116; assay: Antitumor activity against human HCT-116 cells xenografted in Ncr/nude mouse assessed as tumor growth inhibition at 50 mg/kg, sc administered once daily for 21 days and measured twice weekly; format: functional, organism-based; settings: time 21.0 day
Summary of the method: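 Female Ncr/nude mice carrying HCT-116 tumors (~200 mm3) were randomized, n = 8/group, with treatment from Day 1. Schedules were QD x21 (Days 1–21) or QD x3/week (three consecutive dosing days, four off). Tumor volume was measured twice weekly.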

[30] = system: OCI-Ly10; assay: Antitumor activity against human OCI-Ly10 cells xenografted in CB17 SCID mouse assessed as tumor growth inhibition at 50 mg/kg, sc mg/kg administered once daily for 21 days and measured twice weekly; format: functional, organism-based; settings: time 21.0 day
Summary of the method: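 Female CB17 SCID mice carrying OCI-Ly10 tumors (~200 mm3) were randomized, n = 8/group, with treatment from Day 1. Schedules were QD x21 (Days 1–21) or QD x3/week (three consecutive dosing days, four off). Tumor volume was measured twice weekly.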

[31] = molecular target: T1, SUMO-activating enzyme; assay: Inhibition of SAE (unknown origin) using SUMO1 as substrate incubated for 60 mins in presence of ATP and PPi by pyrophosphate exchange assay; format: protein-complex assay
Summary of the method: (§1)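 Pyrophosphate exchange assay of E1 activity at 1 mM ATP. Substrates were SUMO1 or SUMO2 for SAE, Ub for UAE and Nedd-8 for NAE.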

[32] = molecular target: T1, SUMO-activating enzyme; assay: Inhibition of SAE (unknown origin) using SUMO2 as substrate incubated for 60 mins in presence of ATP and PPi by pyrophosphate exchange assay; format: protein-complex assay; summary of the method: as §1
[33] = Inhibition of UAE (unknown origin) using Ub as substrate incubated for 60 mins in presence of ATP and PPi by pyrophosphate exchange assay; set-up: species or system Homo sapiens; summary of the method: as §1
[34] = molecular target: T2, NEDD8 activating enzyme; assay: Inhibition of NAE (unknown origin) using Nedd-8 as substrate incubated for 60 mins in presence of ATP and PPi by pyrophosphate exchange assay; format: protein-complex assay; summary of the method: as §1
[35] = molecular target: T1, SUMO-activating enzyme; assay: Inhibition of SAE in human HCT116 cells assessed as reduction in conjugation of SUMO proteins to UBC9 by Western blot analysis; format: cell-based, HCT-116
Summary of the method: (§2)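 HCT116 cells, quantitative Western blot of E2–UBL conjugates. Read-outs were SUMO–UBC9 for SAE, ubiquitin–[…] for UAE and Nedd-8–[…] for NAE.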

[36] = Inhibition of UAE in human HCT116 cells assessed as reduction in conjugation of ubiquitin to […] by Western blot analysis; format: cell-based; settings: hct-116; summary of the method: as §2
[37] = molecular target: T2, NEDD8 activating enzyme; assay: Inhibition of NAE in human HCT116 cells assessed as reduction in conjugation of Nedd8 […] by Western blot analysis; format: cell-based, HCT-116; summary of the method: as §2
[38] = system: HCT-116; assay: Antitumor activity against human HCT116 cells xenografted in sc dosed NCr nude mouse assessed as tumor growth inhibition administered twice per day for 21 days by vernier caliper method; format: functional, organism-based; settings: dose 150.0 mg/kg, time 21.0 day
Summary of the method: (§3)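 Female NCr nude mice with HCT-116 tumors, n = 10/arm, dosed subcutaneously until Day 21. Schedules were BID x21 (days 1–21) or BID BIW (days 1, 4, 8, 11, 15, 18, 21).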

[39] = system: HCT-116; assay: Antitumor activity against human HCT116 cells xenografted in sc dosed NCr nude mouse assessed as tumor growth inhibition administered on day 1, 4, 8, 11, 15, 18 and 21 by vernier caliper method; format: functional, organism-based; settings: dose 200.0 mg/kg, time 21.0 day; summary of the method: as §3
[40] = system: HCT-116; assay: Antitumor activity against human HCT116 cells xenografted in sc dosed NCr nude mouse assessed as tumor growth inhibition administered on day 1, 2, 8, 9, 15, […] and […] by vernier caliper method; format: functional, organism-based; settings: dose 150.0 mg/kg, time 21.0 day

Structure (SMILES)	IC50 [1] [nM]	IC50 [2] [nM]	IC50 [3] [nM]	IC50 [4] [nM]	EC50 [5] [nM]	EC50 [6] [nM]	logD [7]	pKa [8]	Papp A→B [9] [×10⁻⁶ cm/s]	Papp B→A [10] [×10⁻⁶ cm/s]	IC50 [13] [nM]	AUC [15] [µM·h]	AUC [16] [µM·h]	clearance [17] [mL/min/kg]	clearance [18] [mL/min/kg]	Vd [19] [L/kg]	Vd [20] [L/kg]	half-life [21] [h]	half-life [22] [h]	AUC [23] [µM·h]	further results
Cc1sc(C(=O)c2cncnc2N[C@@H]2C[C@H](COS(N)(=O)=O)[C@@H](O)C2)cc1C1OCCc2ccc(Cl)cc21 (stereo in doubt) [listing 1 of 2 here]	0.4	> 1000	386	3	110	4	1.9	3.5	4	64	50	12.5	0.3	1.67	86.7	0.2	5	4	1.5	24.1	efflux ratio [11]: > 16; solubility at 24 h [12]: 100 µg/mL (≈ 173 µM); IC50 [14]: 10 nM; AUC [24]: 0.6 µM·h; bioavailability [25]: 19%; bioavailability [26]: 18%
Cc1sc(C(=O)c2cncnc2N[C@@H]2C[C@H](COS(N)(=O)=O)[C@@H](O)C2)cc1C1OCCc2ccc(Cl)cc21 (stereo in doubt) [listing 2 of 2 here]	–	–	–	–	–	–	–	–	–	–	–	–	–	–	–	–	–	–	–	–	inhibition [27]: Active; inhibition [28]: Active; Activity [29]: Active; Activity [30]: Active
NS(=O)(=O)OC[C@H]1C[C@@H](Nc2ncncc2C(=O)c2ccn(Cc3ccccc3)n2)[C@H](O)[C@@H]1O	1	58	29	26	–	–	–	–	–	–	–	–	–	–	–	–	–	–	–	–	IC50 [31]: 6 nM; IC50 [32]: 50 nM; IC50 [33]: 1100 nM; IC50 [34]: 300 nM; IC50 [35]: 6 nM; IC50 [36]: 410 nM; IC50 [37]: 1400 nM
NS(=O)(=O)OC[C@H]1C[C@@H](Nc2ncncc2C(=O)c2ccn(Cc3cccc(Br)c3)n2)C[C@@H]1O	–	–	228	–	90	55	2.6	3.6	1.2	64	50	19.1	0.4	1.67	85	0.1	5.1	1.2	0.9	10.8	Activity [38]: Dose-Dependent Effect; Activity [39]: Dose-Dependent Effect; Activity [40]: Dose-Dependent Effect; AUC [24]: 0.1 µM·h; bioavailability [25]: 6.9%; bioavailability [26]: 7.1%
